# Measured values as given in ChEMBL document CHEMBL1138621, “Inhibition of tRNA-dependent ligase MurM from Streptococcus pneumoniae by phosphonate and sulfonamide inhibitors” (Bioorg Med Chem, 2009).
# Active and inactive are the calls of the source. The calls are words filed in the database; no cut-off is given here.
# How the values were obtained:
# Streptococcus pneumoniae [1] = assay: Inhibition of penicillin-resistant Streptococcus pneumoniae 159 recombinant MurM at 1 mM by liquid scintillation counting
# [2] = Inhibition of penicillin-resistant Streptococcus pneumoniae 159 recombinant MurM by liquid scintillation counting
# [3] = target: T1, Alanine--tRNA ligase (Streptococcus pneumoniae serotype 4 (strain ATCC BAA-334 / TIGR4)) (UniProt Q97Q48); assay: Inhibition of Streptococcus pneumoniae alanyl tRNA synthetase expressed in Escherichia coli BL21 (DE3) assessed as formation of [3H]alanyl tRNA at 1 mM
# T1 sequence (whole entry): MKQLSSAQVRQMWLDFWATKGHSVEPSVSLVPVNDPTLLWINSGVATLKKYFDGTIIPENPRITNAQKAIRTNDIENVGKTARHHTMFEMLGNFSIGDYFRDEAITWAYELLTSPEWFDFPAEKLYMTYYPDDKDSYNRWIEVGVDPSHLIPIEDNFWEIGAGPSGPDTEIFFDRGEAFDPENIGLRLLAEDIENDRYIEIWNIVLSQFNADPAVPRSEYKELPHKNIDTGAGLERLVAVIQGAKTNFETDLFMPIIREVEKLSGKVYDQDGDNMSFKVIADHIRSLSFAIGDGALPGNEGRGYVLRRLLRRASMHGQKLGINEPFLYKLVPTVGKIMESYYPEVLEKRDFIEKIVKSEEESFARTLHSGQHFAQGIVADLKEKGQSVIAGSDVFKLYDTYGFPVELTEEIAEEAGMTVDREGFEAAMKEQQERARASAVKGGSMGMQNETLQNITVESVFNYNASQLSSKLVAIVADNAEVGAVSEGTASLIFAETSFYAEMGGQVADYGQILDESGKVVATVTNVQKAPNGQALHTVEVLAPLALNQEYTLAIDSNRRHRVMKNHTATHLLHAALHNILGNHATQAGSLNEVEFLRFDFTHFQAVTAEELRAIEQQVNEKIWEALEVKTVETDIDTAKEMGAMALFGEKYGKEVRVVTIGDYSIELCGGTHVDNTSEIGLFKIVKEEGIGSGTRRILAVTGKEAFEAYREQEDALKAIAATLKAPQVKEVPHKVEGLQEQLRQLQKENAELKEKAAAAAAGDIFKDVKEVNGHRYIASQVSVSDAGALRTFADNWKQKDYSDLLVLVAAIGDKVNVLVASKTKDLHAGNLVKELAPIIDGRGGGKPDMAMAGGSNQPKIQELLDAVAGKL
# [4] = target: T1, Alanine--tRNA ligase (Streptococcus pneumoniae serotype 4 (strain ATCC BAA-334 / TIGR4)); assay: Inhibition of Streptococcus pneumoniae alanyl tRNA synthetase expressed in Escherichia coli BL21 (DE3) assessed as formation of [3H]alanyl tRNA at 100 uM
# Enterococcus faecalis = assay: Antimicrobial activity against Enterococcus faecalis expressing femABX gene at 1 to 5 mM by NCCLS method; format: functional, organism-based
# In short: (§1)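 Growth inhibition in liquid culture per NCCLS protocol, compounds at 1–5 mM final concentration; strains tested: S. pneumoniae 159 and pn16, S. aureus MRSA and MSSA, E. faecalis, M. flavus, E. coli.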
# [5] = target: T2, Serine--tRNA ligase (Streptococcus pneumoniae serotype 4 (strain ATCC BAA-334 / TIGR4)) (UniProt Q97SG0); assay: Inhibition of Streptococcus pneumoniae seryl tRNA synthetase expressed in Escherichia coli BL21 (DE3) assessed as formation of [3H]seryl tRNA at 100 uM
# T2 sequence (whole entry): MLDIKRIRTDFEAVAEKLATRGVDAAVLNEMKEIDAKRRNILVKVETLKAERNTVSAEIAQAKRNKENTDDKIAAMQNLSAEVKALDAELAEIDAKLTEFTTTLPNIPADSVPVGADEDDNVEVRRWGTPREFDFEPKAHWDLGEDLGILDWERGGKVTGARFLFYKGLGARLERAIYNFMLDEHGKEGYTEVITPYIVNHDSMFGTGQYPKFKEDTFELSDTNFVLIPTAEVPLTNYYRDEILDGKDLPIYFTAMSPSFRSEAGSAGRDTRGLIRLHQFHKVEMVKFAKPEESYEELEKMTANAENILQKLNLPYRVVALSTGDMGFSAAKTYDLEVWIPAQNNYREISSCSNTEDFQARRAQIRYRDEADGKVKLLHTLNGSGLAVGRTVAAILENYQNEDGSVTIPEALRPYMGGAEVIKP
# Streptococcus pneumoniae [6] = assay: Antibacterial activity against penicillin- resistant Streptococcus pneumoniae 159 at 1 mM by NCCLS method; format: functional, organism-based; in short: as §1
# Micrococcus flavus = assay: Antimicrobial activity against Micrococcus flavus expressing femABX gene at 1 to 5 mM by NCCLS method; format: functional, organism-based; in short: as §1
# [7] = target: T2, Serine--tRNA ligase (Streptococcus pneumoniae serotype 4 (strain ATCC BAA-334 / TIGR4)); assay: Inhibition of Streptococcus pneumoniae seryl tRNA synthetase expressed in Escherichia coli BL21 (DE3) assessed as formation of [3H]seryl tRNA at 1 mM
# Staphylococcus aureus [8] = assay: Antimicrobial activity against methicillin-susceptible Staphylococcus aureus expressing femABX gene at 1 to 5 mM by NCCLS method; format: functional, organism-based; in short: as §1
# Staphylococcus aureus [9] = assay: Antimicrobial activity against methicillin-resistant Staphylococcus aureus expressing femABX gene at 1 to 5 mM by NCCLS method; format: functional, organism-based; in short: as §1
Compound,Activity (Streptococcus pneumoniae [1]),inhibition (Streptococcus pneumoniae [1]) [%],other results
CCCCOP(=O)(NCCCC[C@H](NC(=O)OC(C)(C)C)C(=O)OC)C(C)NC(=O)OCc1ccccc1 (stereo partly specified),inactive,,
CCCCOP(=O)(NCCC)C(C)NC(=O)OCc1ccccc1 (stereo unspecified),inactive,,
COC(=O)[C@H](CCCCNP(=O)(OC)C(NC(=O)OCc1ccccc1)c1ccccc1)NC(=O)OC(C)(C)C (stereo partly specified),inactive,,
Nc1ncnc2c1ncn2[C@H]1C[C@H](OP(=O)(O)O)[C@@H](CO)O1,,15,
CC(N)P(=O)(O)O[C@@H]1[C@H](O)[C@@H](CO)O[C@H]1n1cnc2c(N)ncnc21 (stereo partly specified),,55,IC50 ([2]; read-out: IC50): 780 µM
COc1ccc(C[C@H](N)C(=O)N[C@H]2[C@@H](O)[C@H](n3cnc4c(N(C)C)ncnc43)O[C@@H]2CO)cc1,,0,
CC(N)P(=O)(O)O[C@H]1C[C@H](n2cnc3c(N)ncnc32)O[C@@H]1CO (stereo partly specified),,95,inhibition [3]: 22%; inhibition [4]: inactive; Activity (Enterococcus faecalis): inactive; IC50 ([2]; read-out: IC50): 100 µM; inhibition [5]: inactive; growth inhibition (GI) (Streptococcus pneumoniae [6]): inactive; Activity (Micrococcus flavus): inactive; inhibition [7]: 28%; Activity (Staphylococcus aureus [8]): inactive; Activity (Staphylococcus aureus [9]): inactive
CCCNP(=O)(OC)C(C)NC(=O)OCc1ccccc1 (stereo unspecified),inactive,,
CNC(=O)OC[C@H]1O[C@@H](n2cnc3c(N)ncnc32)C[C@@H]1OP(=O)(O)C(C)N (stereo partly specified),,3,
CC(NC(=O)OCc1ccccc1)P(=O)(O)O[C@H]1C[C@H](n2cnc3c(N)ncnc32)O[C@@H]1CO[Si](C)(C)C(C)(C)C (stereo partly specified),,0,
CC(NC(=O)OCc1ccccc1)P(=O)(O)O[C@H]1C[C@H](n2cnc3c(N)ncnc32)O[C@@H]1CO (stereo partly specified),,0,
CC(NC(=O)OCc1ccccc1)P(=O)(O)O[C@H]1C[C@H](n2cnc3c(NC(=O)c4ccccc4)ncnc32)O[C@@H]1CO[Si](C)(C)C(C)(C)C (stereo partly specified),,0,
COC(=O)[C@H](CCCCNP(=O)(OC)C(C)NC(=O)OCc1ccccc1)NC(=O)OC(C)(C)C (stereo partly specified),inactive,,
COCCOP(=O)(NCCCC[C@H](NC(=O)OC(C)(C)C)C(=O)OC)C(C)NC(=O)OCc1ccccc1 (stereo partly specified),inactive,,
CCCNP(=O)(OC)C(CC)NC(=O)OCc1ccccc1 (stereo unspecified),inactive,,
CC(N)P(=O)(O)O[C@H]1C[C@H](n2cnc3c(N)ncnc32)O[C@@H]1CO[Si](C)(C)C(C)(C)C (stereo partly specified),,0,
CCCNP(=O)(OCCOC)C(C)NC(=O)OCc1ccccc1 (stereo unspecified),inactive,,
CC(N)P(=O)(O)O[C@H]1[C@@H](O)[C@H](n2cnc3c(N)ncnc32)O[C@@H]1CO (stereo partly specified),,,IC50 [2]: Not Active
Nc1ncnc2c1ncn2[C@H]1C[C@H](O)[C@@H](CO)O1,,13,
CCCNP(=O)(OC)C(NC(=O)OCc1ccccc1)c1ccccc1 (stereo unspecified),inactive,,
